MIC50, MIC90 and viability data for five compounds are collected here from ChEMBL document CHEMBL1147665, “Design, synthesis, and biological evaluation of 4-alkyliden-beta lactams: new products with promising antibiotic activity against resistant bacteria” (J Med Chem, 2006).

In one series the test system is Haemophilus influenzae. In words: Antibacterial activity against Haemophilus influenzae. Format: functional. The essentials:
(§1)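 Broth microdilution MIC per CLSI guidelines in Mueller-Hinton broth: serial 2-fold dilutions, inoculum 5 × 10⁵ CFU/mL in equal volume, 35 °C for 16-20 h. MIC = lowest concentration with no visible turbidity. Recent clinical isolates (43 total, Gram-positive and Gram-negative); values given as MIC ranges, MIC₅₀ and MIC₉₀ per species.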

The next series deals with Enterococcus. Briefly: Antibacterial activity against Enterococcus spp. Format: functional. The method in brief:
as §1

The nature of series [1]: Viability of human TPC1 cell line at 128 uM after 3 hrs. The settings on record: TPC1 cells, read-out: Activity. The class given is cell-based. The essentials:
(§2)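 Human TPC1 cells seeded at 40 000/well in supplemented DMEM, grown overnight at 37 °C, 5% CO₂. Fresh medium with compound (0-128 µM, 2-fold steps), six parallel wells per concentration and controls, exposed 3, 6 or 21 h. MTT (5 mg/mL stock diluted 1:15 in medium) for 3 h, acidified 2-propanol solubilization, OD 600 nm; viability relative to control.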

Another series has as its system Streptococcus pneumoniae. In words: Antibacterial activity against Streptococcus pneumoniae. Format: functional. The method in brief:
as §1

Series [2] in a line: Viability of human TPC1 cell line at 8 uM after 21 hrs. Format: cell-based. As to conditions: TPC1 cells, read-out: Activity. The essentials: as §2
The subject of the next series is Streptococcus pyogenes. Briefly: Antibacterial activity against Streptococcus pyogenes. The class given is functional. The method in brief:
as §1

The subject of series [3] is Staphylococcus aureus. Briefly: Antibacterial activity against methicillin-susceptible Staphylococcus aureus. The class given is functional. The method in brief: as §1
The test system of series [4] is Staphylococcus epidermidis. In words: Antibacterial activity against Staphylococcus epidermidis. Format: functional. The essentials: as §1
Series [5] concerns Staphylococcus aureus. Briefly: Antibacterial activity against methicillin-resistant Staphylococcus aureus. Format: functional. The essentials: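 Clinical isolates (3 MRSA in a 43-strain panel). Broth microdilution per CLSI, serial 2-fold dilutions in Mueller-Hinton broth, inoculum 5 × 10⁵ CFU/mL, 35 °C for 16-20 h. MIC = lowest concentration with no visible turbidity; reported as MIC range, MIC₅₀ and MIC₉₀ across isolates.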

Series [6] is described as follows: Viability of human TPC1 cell line at 128 uM after 21 hrs. The class given is cell-based. As to conditions: TPC1 cells, read-out: Activity. The method in brief: as §2
A short description of series [7]: Viability of human TPC1 cell line at 32 uM after 21 hrs. Format: cell-based. The settings on record: TPC1 cells, read-out: Activity. The essentials: as §2

In brackets after ≈: the same amount, converted by molar mass.

As to `O=C(/C=C1\NC(=O)[C@@H]1Cl)OCc1ccccc1`, the MIC50 against Haemophilus influenzae is 1 mg/L (≈ 3.97 µM); against Enterococcus it was 16 mg/L (≈ 63.6 µM); with Streptococcus pneumoniae, 128 mg/L (≈ 509 µM); in the series with Streptococcus pyogenes, 32 mg/L (≈ 127 µM); against Staphylococcus aureus [3], 8 mg/L (≈ 31.8 µM); in series [4], 8 mg/L (≈ 31.8 µM). In the series with Staphylococcus aureus [5], this compound had an MIC50 of 16 mg/L (≈ 63.6 µM). The MIC90 against Haemophilus influenzae worked out at 2 mg/L (≈ 7.95 µM); against Enterococcus it was 16 mg/L (≈ 63.6 µM); in the series with Streptococcus pneumoniae, 128 mg/L (≈ 509 µM); against Streptococcus pyogenes, 128 mg/L (≈ 509 µM); against Staphylococcus aureus [3], 16 mg/L (≈ 63.6 µM); in series [4], 32 mg/L (≈ 127 µM). In the series with Staphylococcus aureus [5], this compound showed an MIC90 of 32 mg/L (≈ 127 µM). Moreover, the viability at 3 h, 128 µM in series [1] amounted to 48%. The viability at 21 h, 8 µM in [2] worked out at 81%. Besides, in series [6], the viability at 21 h, 128 µM turned out to be 23%.

On to `COc1cc(C(=O)O[C@H](C)[C@H]2C(=O)N/C2=C\C(=O)OCc2ccccc2)cc(OC)c1O`, for which the MIC50 in the series on Haemophilus influenzae stood at 64 mg/L (≈ 145 µM); against Enterococcus it was 128 mg/L (≈ 290 µM); against Streptococcus pneumoniae, 128 mg/L (≈ 290 µM); in the series with Streptococcus pyogenes, 128 mg/L (≈ 290 µM); in the series with Staphylococcus aureus [3], 16 mg/L (≈ 36.2 µM); in series [4], 2 mg/L (≈ 4.53 µM). In addition, the MIC50 with Staphylococcus aureus [5] turned out to be 32 mg/L (≈ 72.5 µM). Besides, the MIC90 against Haemophilus influenzae is 128 mg/L (≈ 290 µM); against Enterococcus it was greater than 128 mg/L; with Streptococcus pneumoniae, 128 mg/L (≈ 290 µM); in the series with Streptococcus pyogenes, 128 mg/L (≈ 290 µM); with Staphylococcus aureus [3], 128 mg/L (≈ 290 µM); in [4] it was 64 mg/L (≈ 145 µM). In the series with Staphylococcus aureus [5], this compound yielded an MIC90 of 64 mg/L (≈ 145 µM). For the same compound, the viability at 21 h, 32 µM in series [7] was determined as 81%. The viability at 21 h, 128 µM in [6] came out at 64%.

`C[C@@H](O[Si](C)(C)C(C)(C)C)[C@H]1C(=O)N/C1=C/C(=O)OCc1ccccc1`: the MIC50 worked out at 128 mg/L (≈ 341 µM) against Haemophilus influenzae; 64 mg/L (≈ 170 µM) against Enterococcus; 32 mg/L (≈ 85.2 µM) against Streptococcus pneumoniae; 64 mg/L (≈ 170 µM) in the series on Streptococcus pyogenes; 128 mg/L (≈ 341 µM) in the series with Staphylococcus aureus [3]; 128 mg/L (≈ 341 µM) in series [4]. This compound showed an MIC50 with Staphylococcus aureus [5] greater than 128 mg/L. Besides, the MIC90 is 128 mg/L (≈ 341 µM) against Haemophilus influenzae; 64 mg/L (≈ 170 µM) in the series with Enterococcus; 32 mg/L (≈ 85.2 µM) against Streptococcus pneumoniae; 64 mg/L (≈ 170 µM) with Streptococcus pyogenes; greater than 128 mg/L against Staphylococcus aureus [3]; greater than 128 mg/L in [4].

In the case of `CC1(C)S[C@@H]2[C@H](NC(=O)[C@H](N)c3ccc(O)cc3)C(=O)N2[C@H]1C(=O)O` [AMOXICILLIN], the MIC50 in the series with Haemophilus influenzae is 1 mg/L (≈ 2.74 µM); in the series on Enterococcus, 2 mg/L (≈ 5.47 µM); in the series with Streptococcus pneumoniae it was 0.12 mg/L (≈ 0.328 µM); against Streptococcus pyogenes it was less than 0.06 mg/L; against Staphylococcus aureus [3], 1 mg/L (≈ 2.74 µM); in series [4] it was 1 mg/L (≈ 2.74 µM). In the series with Staphylococcus aureus [5], this compound displayed an MIC50 of 64 mg/L (≈ 175 µM). Besides, the MIC90 against Haemophilus influenzae was 64 mg/L (≈ 175 µM); in the series with Enterococcus it was 2 mg/L (≈ 5.47 µM); in the series on Streptococcus pneumoniae, 8 mg/L (≈ 21.9 µM); with Streptococcus pyogenes, less than 0.06 mg/L; against Staphylococcus aureus [3], 8 mg/L (≈ 21.9 µM); in [4], 4 mg/L (≈ 10.9 µM). The compound further showed an MIC90 in the series with Staphylococcus aureus [5] of 128 mg/L (≈ 350 µM).

For the compound `COc1cc(C(=O)O[C@H](C)[C@H]2C(=O)N/C2=C\C(=O)OCc2ccccc2)cc(OC)c1OC`, the MIC50 with Haemophilus influenzae is greater than 128 mg/L; in the series on Enterococcus, 128 mg/L (≈ 281 µM); against Streptococcus pneumoniae, greater than 128 mg/L; with Streptococcus pyogenes, 128 mg/L (≈ 281 µM); against Staphylococcus aureus [3] it was 8 mg/L (≈ 17.6 µM); in series [4], 4 mg/L (≈ 8.78 µM). The compound also came in with an MIC50 against Staphylococcus aureus [5] of 128 mg/L (≈ 281 µM). For the same compound, the MIC90 is greater than 128 mg/L against Haemophilus influenzae; greater than 128 mg/L against Enterococcus; greater than 128 mg/L in the series with Streptococcus pneumoniae; greater than 128 mg/L against Streptococcus pyogenes; 16 mg/L (≈ 35.1 µM) against Staphylococcus aureus [3]; 16 mg/L (≈ 35.1 µM) in series [4]. In the series on Staphylococcus aureus [5], this compound returned an MIC90 of 128 mg/L (≈ 281 µM).
